Measurements taken from ChEMBL document CHEMBL4402567, “Structure-Activity Relationship Studies on Diversified Salicylamide Derivatives as Potent Inhibitors of Human Adenovirus Infection” (J Med Chem, 2020).
pIC50: −log10 of the molar value. The source made the active and inactive calls. The calls are words filed in the database; no cut-off is given here.

What was measured:
Human adenovirus 5 [1] = assay: Antiviral activity against Human adenovirus 5 infected in 293beta5 cells assessed as inhibition of plaque formation incubated for 7 days by GFP reporter gene assay; format: functional, organism-based; settings: Human mastadenovirus C, 293beta5, 168 h
Outline: (§1)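 HAdV5-GFP plaque assay in 293β5 cells at low MOI. Inhibition is expressed as percent of the infected control, with single-dose screening at 10 μM. Compounds giving >90% inhibition went on to IC50 determination. Values are means ± SD of triplicate samples from three independent experiments.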

[2] = Cytotoxicity against human A549 cells assessed as reduction in cell viability after 48 hrs by alamar blue assay; format: cell-based
[3] = Selectivity index, ratio of CC50 for cytotoxicity against human A549 cells to IC50 for antiviral activity against Human adenovirus 5 infected in 293beta5 cells assessed as inhibition of plaque formation after 7 days; format: toxicity, cell-based; settings: read-out: Ratio CC50/IC50
Human adenovirus 5 [4] = assay: Antiviral activity against Human adenovirus 5 infected in human A549 cells assessed as inhibition of viral entry after 48 hrs by GFP reporter gene based assay; format: functional, organism-based; settings: Human mastadenovirus C, A549, 48 h
Outline: (§2)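 Entry assay in A549 epithelial cells infected with HAdV5-GFP at high MOI, with compound present throughout and 48 h incubation. GFP expression is the read-out.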

Human adenovirus 5 [5] = assay: Antiviral activity against Human adenovirus 5 infected in human A549 cells assessed as fold reduction in virus yield at 2 uM after 48 hrs endpoint dilution method relative to control; format: functional
Human adenovirus 5 [6] = assay: Antiviral activity against Human adenovirus 5 infected in 293beta5 cells assessed as inhibition of viral infection at 5 uM measured after 20 to 40 mins post infection by GFP reporter gene assay relative to control; format: functional; design: scale not given: the % may be the effect or the level left
Human adenovirus 5 [7] = assay: Antiviral activity against Human adenovirus 5 infected in human A549 cells asssessed as inhibition of viral entry by measuring nuclear-associated viral genome level at 2 uM after 45 mins by RT-PCR analysis (reference value: 100.24 +/- 2.77%); format: functional; design: scale not given: the % may be the effect or the level left
Outline: (§3)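 Nuclear HAdV genome levels in treated cells were quantified at 45 min post-infection and compared with DMSO-treated cells. […] Bars are means ± SD of triplicate samples.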

Human adenovirus 5 [8] = assay: Antiviral activity against Human adenovirus 5 infected in human A549 cells assessed as inhibition of viral DNA replication by measuring number of viral DNA copies at 2 uM after 24 hrs by RT-qPCR analysis (reference value: 100 +/- 1.55%); format: functional; design: scale not given: the % may be the effect or the level left
Human adenovirus 5 [9] = assay: Antiviral activity against Human adenovirus 5 infected in 293beta5 cells assessed as inhibition of plaque formation at 10 uM incubated for 7 days by GFP reporter gene assay relative to control; format: functional; settings: Human mastadenovirus C, 293beta5, 168 h; outline: as §1
Human adenovirus 5 [10] = assay: Antiviral activity against Human adenovirus 5 infected in human A549 cells assessed as inhibition of viral entry at 50 uM after 48 hrs by GFP reporter gene based assay relative to control; format: functional; settings: Human mastadenovirus C, A549, 48 h; outline: as §2
Human adenovirus 5 [11] = assay: Antiviral activity against Human adenovirus 5 infected in human A549 cells assessed as fold reduction in virus yield at 10 uM after 48 hrs endpoint dilution method relative to control; format: functional
Human adenovirus 5 [12] = assay: Antiviral activity against Human adenovirus 5 infected in 293beta5 cells assessed as inhibition of viral infection at 10 uM measured after 5 to 10 mins post infection by GFP reporter gene assay relative to control; format: functional; design: scale not given: the % may be the effect or the level left
Human adenovirus 5 [13] = assay: Antiviral activity against Human adenovirus 5 infected in human A549 cells asssessed as inhibition of viral entry by measuring nuclear-associated viral genome level at 10 uM after 45 mins by RT-PCR analysis (reference value: 100.24 +/- 2.77%); format: functional; design: scale not given: the % may be the effect or the level left; outline: as §3
Human adenovirus 5 [14] = assay: Antiviral activity against Human adenovirus 5 infected in human A549 cells assessed as inhibition of viral DNA replication by measuring number of viral DNA copies at 10 uM after 24 hrs by RT-qPCR analysis (reference value: 100 +/- 1.55%); format: functional; design: scale not given: the % may be the effect or the level left
Human adenovirus 5 [15] = assay: Antiviral activity against Human adenovirus 5 infected in human A549 cells assessed as fold reduction in virus yield at 20 uM after 48 hrs endpoint dilution method relative to control; format: functional
Human adenovirus 5 [16] = assay: Antiviral activity against Human adenovirus 5 infected in 293beta5 cells assessed as reduction in inhibition of viral replication at 10 uM preincubated for 60 mins followed by viral infection by GFP reporter gene assay; format: functional, organism-based
Human adenovirus 5 [17] = assay: Antiviral activity against Human adenovirus 5 infected in 293beta5 cells assessed as inhibition of viral replication at 10 uM after 20 mins post infection by GFP reporter gene assay relative to control; format: functional; settings: Human mastadenovirus C, 293beta5, 20 min
Human adenovirus 5 [18] = assay: Antiviral activity against Human adenovirus 5 infected in human A549 cells asssessed as inhibition of viral entry by measuring nuclear-associated viral genome level at 20 uM after 45 mins by RT-PCR analysis (reference value: 100.24 +/- 2.77%); format: functional; design: scale not given: the % may be the effect or the level left; outline: as §3
Human adenovirus 5 [19] = assay: Antiviral activity against Human adenovirus 5 infected in human A549 cells assessed as inhibition of viral DNA replication by measuring number of viral DNA copies at 20 uM after 24 hrs by RT-qPCR analysis (reference value: 100 +/- 1.55%); format: functional; design: scale not given: the % may be the effect or the level left
Human adenovirus 5 [20] = assay: Antiviral activity against Human adenovirus 5 infected in human A549 cells assessed as fold reduction in virus yield at 50 uM after 48 hrs endpoint dilution method relative to control; format: functional
Human adenovirus 5 [21] = assay: Antiviral activity against Human adenovirus 5 infected in 293beta5 cells assessed as inhibition of viral infection at 10 uM preincubated for 60 mins followed by viral infection by GFP reporter gene assay relative to control; format: functional; settings: Human mastadenovirus C
Human adenovirus 5 [22] = assay: Antiviral activity against Human adenovirus 5 infected in 293beta5 cells assessed as inhibition of viral infection at 10 uM measured after 2 hrs post infection by GFP reporter gene assay relative to control; format: functional; settings: Human mastadenovirus C, 293beta5, 2 h
Human adenovirus 5 [23] = assay: Antiviral activity against Human adenovirus 5 infected in human A549 cells asssessed as inhibition of viral entry by measuring nuclear-associated viral genome level at 50 uM after 45 mins by RT-PCR analysis (reference value: 100.24 +/- 2.77%); format: functional; design: scale not given: the % may be the effect or the level left; outline: as §3
Human adenovirus 5 [24] = assay: Antiviral activity against Human adenovirus 5 infected in human A549 cells assessed as inhibition of viral DNA replication by measuring number of viral DNA copies at 50 uM after 24 hrs by RT-qPCR analysis (reference value: 100 +/- 1.55%); format: functional; design: scale not given: the % may be the effect or the level left

Row | Structure (SMILES) | pIC50 (Human adenovirus 5 [1]) | CC50 at 48 h [2] | selectivity ratio at 168 h [3] | pIC50 (Human adenovirus 5 [4]) | inhibition at 10 µM (Human adenovirus 5 [9]) | inhibition at 50 µM (Human adenovirus 5 [10]) | also measured
1 | O=C(Nc1ccc([N+](=O)[O-])cc1F)c1cc(Cl)ccc1O | 7.30 | 10.9 µM | 218 | 5.80 | – | – | fold change (FC) (Human adenovirus 5 [5]): 1.8; Activity (Human adenovirus 5 [6]): 34%; Activity (Human adenovirus 5 [7]): 57.6%; Activity (Human adenovirus 5 [8]): 75.85%
2 | O=C(Nc1ccc(C(F)(F)F)cc1Cl)c1cc(Cl)ccc1O | 7.10 | – | – | 5.78 | 100% | 100% | fold change (FC) (Human adenovirus 5 [11]): 175; Activity (Human adenovirus 5 [12]): 20%; Activity (Human adenovirus 5 [13]): 46.53%; Activity (Human adenovirus 5 [14]): 27.03%
3 | O=C(N[C@H](Cc1ccccc1)C(=O)Nc1ccc([N+](=O)[O-])cc1Cl)c1cc(Cl)ccc1O | 6.52 | 77.9 µM | 260 | 5.01 | 100% | – | fold change (FC) (Human adenovirus 5 [15]): 528; Activity (Human adenovirus 5 [16]): Active; inhibition at 10 µM (Human adenovirus 5 [17]): 50%; Activity (Human adenovirus 5 [18]): 32.21%; Activity (Human adenovirus 5 [19]): 25.78%
4 | CC(C)[C@H](NC(=O)c1cc(Cl)ccc1NS(C)(=O)=O)C(=O)Nc1ccc([N+](=O)[O-])cc1Cl | 6.17 | 174 µM | 256 | 5.86 | 99.1% | 99.1% | fold change (FC) (Human adenovirus 5 [20]): 1; inhibition at 10 µM (Human adenovirus 5 [21]): > 50%; inhibition at 10 µM (Human adenovirus 5 [22]): > 50%; Activity (Human adenovirus 5 [23]): 16.68%; Activity (Human adenovirus 5 [24]): 4.56%
